In ChEMBL document CHEMBL1132575 (J Med Chem, 1999):

Tests used:
[1] = biological target: T1, 5-hydroxytryptamine receptor 1D (Homo sapiens, UniProt P28221); test: Intrinsic activity for 5-hydroxytryptamine 1D receptor; assay type: functional
Procedure, shortened: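 Agonism measured as inhibition of forskolin-stimulated adenylyl cyclase in cell lines expressing the human 5-HT1D receptor.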

[2] = biological target: T1, 5-hydroxytryptamine receptor 1D; test: In vitro receptor binding affinity for cloned human 5-hydroxytryptamine 1D receptor
Procedure, shortened: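 Radioligand binding assay in cell lines expressing the human 5-HT1D receptor; affinity reported as Ki values. Further procedural detail is referenced to earlier work.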

[3] = biological target: T2, 5-hydroxytryptamine receptor 1A (Homo sapiens, UniProt P08908); test: In vitro receptor binding affinity for cloned human 5-hydroxytryptamine 1A receptor
T2 sequence (P08908 whole entry): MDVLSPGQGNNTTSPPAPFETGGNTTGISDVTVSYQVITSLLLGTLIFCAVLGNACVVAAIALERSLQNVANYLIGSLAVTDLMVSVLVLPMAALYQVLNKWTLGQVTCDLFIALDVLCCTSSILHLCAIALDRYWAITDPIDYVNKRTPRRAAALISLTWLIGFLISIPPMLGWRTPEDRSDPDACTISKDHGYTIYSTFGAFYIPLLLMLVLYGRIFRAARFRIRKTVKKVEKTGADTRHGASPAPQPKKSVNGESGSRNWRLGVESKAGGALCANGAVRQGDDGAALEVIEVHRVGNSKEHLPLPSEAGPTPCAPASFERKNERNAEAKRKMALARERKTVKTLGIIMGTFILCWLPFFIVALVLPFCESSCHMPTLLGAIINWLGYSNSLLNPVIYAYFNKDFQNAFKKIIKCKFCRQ

[4] = biological target: 5-hydroxytryptamine receptor 1B (Homo sapiens, UniProt P28222); test: In vitro receptor binding affinity for cloned human 5-hydroxytryptamine 1B receptor
[5] = biological target: T1, 5-hydroxytryptamine receptor 1D; test: Ability to inhibit forskolin-stimulated adenylate cyclase in a cell line expressing human 5-hydroxytryptamine 1D receptor; assay type: functional

T1 sequence (P28221 whole entry): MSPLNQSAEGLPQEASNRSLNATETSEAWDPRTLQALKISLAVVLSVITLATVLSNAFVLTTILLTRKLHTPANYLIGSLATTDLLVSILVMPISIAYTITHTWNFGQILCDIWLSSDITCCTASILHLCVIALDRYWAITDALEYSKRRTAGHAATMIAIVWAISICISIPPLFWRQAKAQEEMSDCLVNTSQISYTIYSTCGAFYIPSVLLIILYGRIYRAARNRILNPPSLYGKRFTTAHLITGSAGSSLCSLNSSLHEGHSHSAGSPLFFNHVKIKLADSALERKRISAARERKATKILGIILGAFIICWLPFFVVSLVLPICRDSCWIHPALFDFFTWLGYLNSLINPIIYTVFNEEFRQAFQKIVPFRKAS
Chain of 5-hydroxytryptamine receptor 1B (P28222 whole entry): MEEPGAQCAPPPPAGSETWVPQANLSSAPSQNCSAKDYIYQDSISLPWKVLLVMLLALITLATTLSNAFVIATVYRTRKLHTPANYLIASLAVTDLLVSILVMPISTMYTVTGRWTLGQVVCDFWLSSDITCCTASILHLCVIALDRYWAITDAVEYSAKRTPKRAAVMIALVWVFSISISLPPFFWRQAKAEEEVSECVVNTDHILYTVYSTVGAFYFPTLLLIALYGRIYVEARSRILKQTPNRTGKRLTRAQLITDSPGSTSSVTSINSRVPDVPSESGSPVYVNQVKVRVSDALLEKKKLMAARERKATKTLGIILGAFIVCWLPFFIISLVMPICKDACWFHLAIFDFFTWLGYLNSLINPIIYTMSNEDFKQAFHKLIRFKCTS

| SMILES | Ki [2] [nM] | further results |
| --- | --- | --- |
| CN(C)CCc1c[nH]c2ccc(Cn3cncn3)cc12 |  | Emax [1]: 97% |
| CN(C)CCc1c[nH]c2ccc(C(C)(C)C)cc12 | 0.44 |  |
| CCCNCCc1c[nH]c2ccc(C(C)(C)C)cc12 | 6.2 |  |
| CNCCc1c[nH]c2ccc(C(C)(C)C)cc12 | 0.45 | Ki [3]: 6.1 nM; Ki [4]: 1.9 nM; EC50 [5]: 0.22 nM; Emax [1]: 100% |
| Cc1ccc2[nH]cc(CCN)c2c1 | 6.4 |  |
| CN[C@@H]1CCc2[nH]c3ccc(C(N)=O)cc3c2C1 [FROVATRIPTAN] | […] | Ki [3]: 62 nM |
| CCc1ccc2[nH]cc(CCN)c2c1 | 3.7 |  |
| CNS(=O)(=O)CCc1ccc2[nH]cc(C3CCN(C)CC3)c2c1 | 2.3 | Ki [3]: 45 nM; Ki [4]: 3.3 nM; EC50 [5]: 1.6 nM; Emax [1]: 100% |
| CC(C)c1ccc2[nH]cc(CCN)c2c1 | 1.1 |  |
| CNS(=O)(=O)Cc1ccc2[nH]cc(CCN(C)C)c2c1 |  | Emax [1]: 93% |
| NCCc1c[nH]c2ccc(C3CCCCC3)cc12 | 3.4 |  |
| NCCc1c[nH]c2ccc(C3CCCC3)cc12 | 1.7 |  |
| CCCN(CCC)CCc1c[nH]c2ccc(C(C)(C)C)cc12 | 10.8 |  |
| CC(C)(C)c1ccc2[nH]cc(CCN)c2c1 | 0.6 |  |
